Source: ChEMBL document CHEMBL1123120, “Synthesis and structure-activity relationships of a new series of antiarrhythmic agents: 4,4-disubstituted hexahydro-3H-pyrido[1,2-c]pyrimidin-3-ones and related compounds” (J Med Chem, 1985)

Tests used:
[1] = tested on: Canis familiaris; experiment: Decrease in myocardial contractility was determined by monitoring the maximum rate of rise of ventricular pressure in 10 Beagle dogs at a dose of 10 mg/kg; type: functional, Canis lupus familiaris, Cardiac ventricle
[2] = tested on: Canis familiaris; experiment: Antiarrhythmic activity in Beagle dogs following i.v. administration; minimum effective dose to suppress ventricular ectopic rate >/=25% for a minimum duration of 10 min.; type: functional, Canis lupus familiaris, Heart; details: for minimal effective dose: Canis lupus familiaris, Heart, iv, 10 min, read-out: MED
In short: (§1)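 Beagles of either sex, pentobarbital 30 mg/kg i.v., had two-stage LAD coronary ligation; tested conscious about 24 h later if ectopic rate ≥130 beats/min, ectopic ≥75% of total rate, and controls within 10%. HCl salts given i.v. to at least two dogs: 5 mg/kg repeated every 15 min to 20 mg/kg max; if active, 1 mg/kg every 5 min to 6 mg/kg. Active means ectopic rate reduced ≥25% for ≥10 min.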

[3] = organism: Cavia porcellus; experiment: Antimuscarinic activity in guinea pig ileum; type: functional; details: read-out: pA2 (converted)
In short: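 Guinea pig ileum was held in modified Tyrode's gassed with 95% O2/5% CO2, pH 7.4, under 0.5 g tension and equilibrated 30 min. A cumulative acetylcholine curve was run, the tissue rinsed 10 min, and the curve repeated with antagonist at four concentrations at quarter-log steps. pA2 by Van Rossum; if noncompetitive, −log of the concentration cutting maximal response 50%. At least four experiments were run.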

[4] = organism: Canis familiaris; experiment: The mean effective dose to suppress ventricular ectopic rate >=25% for a minimum duration of 10 minutes was reported.; type: functional; details: Canis lupus familiaris, Cardiac ventricle, read-out: MED; in short: as §1
[5] = target: Muscarinic acetylcholine receptor (Rattus norvegicus) (UniProt P08482+P08483+P08485+P08911+P10980); experiment: Muscarinic acetylcholine receptor binding affinity in rat brain homogenate by [3H]quinuclidinylbenzilate displacement compared to disopyramide.; type: tissue-based
In short: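 Whole male CD rat brain without cerebellum was homogenized and spun at 1000g. The supernatant was incubated with 0.15 nM [3H]QNB, with or without compound, 25 °C, 1 h. Three to six concentrations were run in triplicate, and IC50 came from log-probit analysis. Values are expressed as the ratio IC50(test)/IC50(disopyramide).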

[6] = tested on: Canis familiaris; experiment: Hemodynamic effect of 1 mg/kg of compound was assessed in Beagle dogs by decrease in mean arterial pressure; max dose administered was 10 mg/kg; type: functional, Canis lupus familiaris, Artery
In short: (§2)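 Dogs of either sex were anesthetized with pentobarbital 30 mg/kg i.v. plus 5 mg/kg, then stabilized 30 min. Compound was given via right femoral vein. Where mean antiarrhythmic dose exceeded 5 mg/kg: 5 mg/kg over 5 min every 15 min until MAP fell 50% or 50 mg/kg cumulative. Otherwise: 1 mg/kg/min every 5 min up to 10 mg/kg. MAP was electronically averaged, with baseline the mean of four 5-min readings.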

[7] = tested on: Canis familiaris; experiment: Hemodynamic effect of 5 mg/kg of compound was assessed in Beagle dogs by decrease in mean arterial pressure; max dose administered was 29 mg/kg; type: functional, Canis lupus familiaris, Artery; in short: as §2
[8] = tested on: Canis familiaris; experiment: Hemodynamic effect of 5 mg/kg of compound was assessed in Beagle dogs by decrease in mean arterial pressure; max dose administered was 50 mg/kg; type: functional, Canis lupus familiaris, Artery; in short: as §2
[9] = tested on: Canis familiaris; experiment: Hemodynamic effect of 5 mg/kg of compound was assessed in Beagle dogs by decrease in mean arterial pressure; max dose administered was 35 mg/kg; type: functional, Canis lupus familiaris, Artery; in short: as §2

Compound	minimal effective dose [2] [mg/kg]	minimal effective dose [4] [mg/kg]	Muscarinic receptor affinity [5]	other results
CC(C)N(CCC1(c2ccccc2)C(=O)NC(C)N2CCCCC21)C(C)C (centres undefined)	2.5	2.5	< 0.05	Decrease [1]: 21%; Kb [3]: 60.3 µM; Decrease in MAP [6]: 4%
CC(C)N(CCC1(c2ccccc2Cl)C(=O)NCN2CCCCC21)C(C)C (centres undefined)	7.5	–	< 0.01	–
CC(C)N(CCC1(c2ccccc2)C(=O)N=C(c2ccccc2)N2CCCCC21)C(C)C (centres undefined)	1	–	0.25	–
CC(C)N(CCC1(c2ccc(-c3ccccc3)cc2)C(=O)NCN2CCCCC21)C(C)C (centres undefined)	5	–	0.0625	–
CC(C)N(CCC(C(N)=O)(c1ccccc1)c1ccccn1)C(C)C (centres undefined) [DISOPYRAMIDE]	10	10	1	Decrease [1]: 56%; Decrease in MAP [7]: 57%; Kb [3]: 0.891 µM
CCC1NC(=O)C(CCN(C(C)C)C(C)C)(c2ccccc2)C2CCCCN12 (centres undefined)	6	–	0.0909	–
CC(C)N(CCC1(c2ccccc2Cl)C(=O)N=CN2CCCCC21)C(C)C (centres undefined)	15	–	0.0125	–
CC1=NC(=O)C(CCN(C(C)C)C(C)C)(c2ccccc2)C2CCCCN12 (centres undefined) [ACTISOMIDE]	9	9.1	–	Decrease [1]: 14%; Decrease in MAP [8]: 3%; MED [2]: 10 mg/kg; Kb [3]: 13.2 µM
CC(C)N(CCC1(c2ccccc2)C(=O)NCN2CCCCC21)C(C)C (centres undefined)	–	6	0.0769	Decrease in MAP [9]: 54%
CC(C)N(CC[C@]1(c2ccccc2)C(=O)N[C@@H](C)N2CCCC[C@@H]21)C(C)C	10	–	0.0434	–
CC(C)N(CCC1(c2ccccc2)C(=O)N=CN2CCCCC21)C(C)C (centres undefined)	20	–	–	MED [2]: 10 mg/kg
CC(C)N(CCC1(c2ccccc2)C(=O)NC(c2ccccc2)N2CCCCC21)C(C)C (centres undefined)	4	–	0.0434	–
CCC1=NC(=O)C(CCN(C(C)C)C(C)C)(c2ccccc2)C2CCCCN12 (centres undefined)	12.5	–	0.0625	–
CC(C)N(CC[C@]1(c2ccccc2)C(=O)N(C)CN2CCCC[C@@H]21)C(C)C	7.5	–	–	–
CC(C)N(CCC1(c2ccc(-c3ccccc3)cc2)C(=O)N=CN2CCCCC21)C(C)C (centres undefined)	2.5	2.5	0.02	Decrease in MAP [6]: 27%
